# Test results published in ChEMBL document CHEMBL3758117, “Discovery of indeno[1,2-b]quinoxaline derivatives as potential anticancer agents” (Eur J Med Chem, 2016).
# pIC50: −log10 of the molar value. Activity calls are given as the source filed them. The rule behind the calls is not given here.
# Experiments:
# [1] = tested on: Escherichia coli; experiment: Binding affinity to Escherichia coli negative supercoiled pBR322 DNA at 10 uM after 12 hrs by ethidium bromide staining based agarose gel electrophoresis
# Method in brief: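 Negatively supercoiled pBR322 (400 ng) in TE buffer pH 8.0 was incubated with compound at 10 μM for 12 h at room temperature. Loading buffer with sarkosyl was added. Samples were run on 1% agarose at 6 V/cm for 2.5 h in TAE pH 8.5, stained with ethidium bromide and photographed under UV.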
# [2] = tested on: MDA-MB-231; experiment: Antiproliferative activity against human MDA-MB-231 cells after 72 hrs by XTT assay; type: functional, cell-based; settings: MDA-MB-231, 72 h
# Method in brief: (§1)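 Cells kept as monolayers in DMEM with 10% FBS, penicillin, streptomycin and amphotericin at 37°C, 5% CO2. Seeded at 5 x 10³ cells/well and exposed to compound for 72 h in medium with 10% FBS. XTT plus electron-coupling reagent added, 4 h at 37°C, absorbance read at 492 nm. Percent of control growth uses mean absorbance (n = 3). The 50% value is taken from the linear portion of the curve.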
# [3] = Antiproliferative activity against human H1299 cells after 72 hrs by XTT assay; type: functional, cell-based; settings: NCI-H1299, 72 h; method in brief: as §1
# [4] = Antiproliferative activity against human PC3 cells after 72 hrs by XTT assay; type: functional, cell-based; settings: PC-3, 72 h; method in brief: as §1
# [5] = Antiproliferative activity against human HuH7 cells after 72 hrs by XTT assay; type: functional, cell-based; settings: Huh-7, 72 h; method in brief: as §1
# [6] = tested on: MRC5; experiment: Antiproliferative activity against human MRC5 cells after 72 hrs by XTT assay; type: cell-based; settings: MRC5, 72 h; method in brief: as §1
# [7] = tested on: MRC5; experiment: Selectivity index, ratio of IC50 for human MRC5 cells to IC50 for human MDA-MB-231 cells; type: functional
# [8] = Selectivity index, ratio of IC50 for human MRC5 cells to IC50 for human H1299 cells; type: functional
# [9] = tested on: MRC5; experiment: Selectivity index, ratio of IC50 for human MRC5 cells to IC50 for human PC3 cells; type: functional
# [10] = tested on: Huh-7; experiment: Selectivity index, ratio of IC50 for human MRC5 cells to IC50 for human HuH7 cells; type: functional
# [11] = molecular target: T1, DNA topoisomerase 1 (Homo sapiens) (UniProt P11387); experiment: Inhibition of human DNA topoisomerase 1-mediated relaxation of supercoiled pBR322 DNA at 100 uM after 30 mins by ethidium bromide staining based agarose gel electrophoresis
# T1 sequence (whole entry): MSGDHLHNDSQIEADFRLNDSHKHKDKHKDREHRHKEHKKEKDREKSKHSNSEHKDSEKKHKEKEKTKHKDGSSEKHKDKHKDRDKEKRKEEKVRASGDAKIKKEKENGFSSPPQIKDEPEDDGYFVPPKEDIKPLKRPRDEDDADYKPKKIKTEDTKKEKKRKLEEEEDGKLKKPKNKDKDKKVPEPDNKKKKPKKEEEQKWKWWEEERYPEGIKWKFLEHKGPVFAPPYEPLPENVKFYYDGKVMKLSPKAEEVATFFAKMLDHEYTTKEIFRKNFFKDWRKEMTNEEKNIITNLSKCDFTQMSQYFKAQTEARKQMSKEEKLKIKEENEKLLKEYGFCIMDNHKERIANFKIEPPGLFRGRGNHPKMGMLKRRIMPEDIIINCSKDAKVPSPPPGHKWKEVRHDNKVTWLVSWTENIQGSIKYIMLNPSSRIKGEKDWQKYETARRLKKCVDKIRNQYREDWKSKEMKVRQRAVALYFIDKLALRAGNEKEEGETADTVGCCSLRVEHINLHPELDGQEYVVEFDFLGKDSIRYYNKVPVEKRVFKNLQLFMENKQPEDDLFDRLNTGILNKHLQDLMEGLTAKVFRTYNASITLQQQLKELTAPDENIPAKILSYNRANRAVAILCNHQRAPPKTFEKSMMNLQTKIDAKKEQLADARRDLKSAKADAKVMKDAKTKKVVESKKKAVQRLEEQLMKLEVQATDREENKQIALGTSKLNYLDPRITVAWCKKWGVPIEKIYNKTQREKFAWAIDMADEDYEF
# Method in brief: (§2)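 Human topo I or topo II (2 units) was reacted with 0.2 μg supercoiled pBR322 in 20 μl Tris-HCl pH 7.5 containing KCl, DTT, EDTA, MgCl2 and BSA, with DMSO held at 0.5%, for 30 min at 37°C. The reaction was stopped with SDS. Samples were run on 1% agarose in Tris-acetate/EDTA at 1.5 V/cm for 2-3 h and stained with ethidium bromide. Relaxation was quantified by densitometry of the supercoiled band area.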
# [12] = molecular target: T1, DNA topoisomerase 1 (Homo sapiens); experiment: Inhibition of human DNA topoisomerase 1-mediated relaxation of supercoiled pBR322 DNA at 10 uM after 30 mins by ethidium bromide staining based agarose gel electrophoresis; method in brief: as §2
# [13] = molecular target: DNA topoisomerase 2-alpha (Homo sapiens) (UniProt P11388); experiment: Inhibition of human DNA topoisomerase 2-mediated relaxation of supercoiled pBR322 DNA at 100 uM after 30 mins by ethidium bromide staining based agarose gel electrophoresis; method in brief: as §2
# Sequence of DNA topoisomerase 2-alpha (Homo sapiens) (P11388 whole entry): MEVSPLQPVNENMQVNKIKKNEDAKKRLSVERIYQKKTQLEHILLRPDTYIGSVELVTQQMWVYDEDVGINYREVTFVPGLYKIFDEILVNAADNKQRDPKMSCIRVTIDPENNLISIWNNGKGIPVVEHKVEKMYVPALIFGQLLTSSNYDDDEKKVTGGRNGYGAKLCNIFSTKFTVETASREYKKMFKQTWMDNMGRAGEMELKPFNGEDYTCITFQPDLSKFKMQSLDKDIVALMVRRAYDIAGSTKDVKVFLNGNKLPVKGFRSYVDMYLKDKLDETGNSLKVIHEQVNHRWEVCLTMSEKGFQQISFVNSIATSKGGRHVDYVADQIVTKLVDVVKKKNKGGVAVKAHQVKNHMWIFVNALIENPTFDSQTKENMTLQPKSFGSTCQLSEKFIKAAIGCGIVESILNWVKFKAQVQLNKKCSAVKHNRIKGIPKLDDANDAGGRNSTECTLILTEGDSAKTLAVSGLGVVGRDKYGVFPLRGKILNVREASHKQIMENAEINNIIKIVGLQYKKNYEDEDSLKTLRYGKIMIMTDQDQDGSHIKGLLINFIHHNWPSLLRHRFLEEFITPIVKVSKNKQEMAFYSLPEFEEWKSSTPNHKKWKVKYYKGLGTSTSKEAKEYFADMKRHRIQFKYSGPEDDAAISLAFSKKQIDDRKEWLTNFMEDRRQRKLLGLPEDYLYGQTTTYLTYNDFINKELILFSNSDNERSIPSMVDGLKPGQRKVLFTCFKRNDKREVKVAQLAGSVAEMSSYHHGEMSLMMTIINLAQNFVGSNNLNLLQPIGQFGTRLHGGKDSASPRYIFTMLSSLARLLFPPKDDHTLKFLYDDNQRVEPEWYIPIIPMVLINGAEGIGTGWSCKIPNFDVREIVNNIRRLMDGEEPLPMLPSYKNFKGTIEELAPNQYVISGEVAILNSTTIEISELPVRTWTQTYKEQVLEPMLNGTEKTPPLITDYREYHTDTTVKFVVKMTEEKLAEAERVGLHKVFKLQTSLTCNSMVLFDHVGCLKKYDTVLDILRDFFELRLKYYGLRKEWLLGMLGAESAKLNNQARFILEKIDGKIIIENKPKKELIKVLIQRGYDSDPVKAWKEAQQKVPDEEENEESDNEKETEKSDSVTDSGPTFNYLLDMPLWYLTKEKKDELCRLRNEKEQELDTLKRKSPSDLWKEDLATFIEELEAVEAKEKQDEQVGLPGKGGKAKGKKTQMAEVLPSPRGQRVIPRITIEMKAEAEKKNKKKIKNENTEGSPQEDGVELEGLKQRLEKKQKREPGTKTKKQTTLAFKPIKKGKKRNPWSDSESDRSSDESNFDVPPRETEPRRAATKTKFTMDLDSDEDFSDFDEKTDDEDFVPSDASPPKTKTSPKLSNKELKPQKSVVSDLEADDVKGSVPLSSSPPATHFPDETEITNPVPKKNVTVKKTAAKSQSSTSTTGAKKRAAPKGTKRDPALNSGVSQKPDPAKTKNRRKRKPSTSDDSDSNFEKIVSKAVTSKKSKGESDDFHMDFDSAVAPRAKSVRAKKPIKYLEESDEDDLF
# [14] = molecular target: DNA topoisomerase 2-alpha (Homo sapiens) (UniProt P11388); experiment: Inhibition of human DNA topoisomerase 2-mediated relaxation of supercoiled pBR322 DNA at 10 uM after 30 mins by ethidium bromide staining based agarose gel electrophoresis; method in brief: as §2
SMILES,Activity [1],pIC50 [2],pIC50 [3],pIC50 [4],pIC50 [5],pIC50 [6],Ratio IC50 [7],Ratio IC50 [8],Ratio IC50 [9],Ratio IC50 [10],topoisomerase 1 inhibition (active/inactive) [11],inhibition [12],inhibition call (active/not active) [13],topoisomerase 2 inhibition (active/not active) [14],inhibition [13]
CN(C)CCCO/N=C1\c2ccccc2-c2nc3c(CN4CCCC4)cccc3nc21.Cl,Active,6.17,6.04,6.11,6.49,6.05,1.32,0.98,1.15,2.81,Active,Active,Active,inactive,–
CN(C)CCCO/N=C1\c2ccccc2-c2nc3ccccc3nc21.Cl,inactive,5.15,5.14,5.06,5.27,4.70,2.83,2.76,2.3,3.69,Active,Active,Active,inactive,–
CN(C)CCCO/N=C1\c2ccccc2-c2nc3c(CN(C)C)cccc3nc21.Cl,Active,6.05,6.09,6.11,6.12,6.06,0.98,1.09,1.13,1.17,Active,Active,Active,inactive,–
O=C1c2ccccc2-c2nc3c(C(=O)NCCN4CCCC4)cccc3nc21,inactive,5.18,4.95,4.92,5.07,5.10,1.22,0.71,0.67,0.94,Active,Active,Active,inactive,–
CN(C)CCCO/N=C1\c2ccccc2-c2nc3c(C(=O)NCCN4CCCC4)cccc3nc21.Cl,Active,6.35,5.24,6.17,6.09,5.10,17.53,1.39,11.6,9.62,Active,Active,Active,Active,–
CN(C)CCNC(=O)c1cccc2nc3c(nc12)-c1ccccc1C3=O,inactive,5.14,5.06,4.96,5.12,5.05,1.23,1.03,0.82,1.18,Active,Active,Active,inactive,–
C(=N\OCCN1CCCC1)/c1cccc2nc3c(nc12)-c1ccccc1/C3=N\OCCN1CCCC1.Cl,Active,6.00,5.22,5.29,6.11,6.04,0.9,0.15,0.18,1.17,Active,Active,Active,Active,–
CN(C)CCCO/N=C1\c2ccccc2-c2nc3c(CN4CCOCC4)cccc3nc21.Cl,inactive,5.00,5.16,5.00,5.17,4.13,7.37,10.6,7.41,10.84,Active,inactive,–,inactive,Active
Cl.c1ccc2c(c1)/C(=N\OCCN1CCCC1)c1nc3ccccc3nc1-2,inactive,5.31,5.15,5.07,5.19,4.75,3.59,2.51,2.07,2.73,Active,Active,Active,inactive,–
CN(C)CCCO/N=C1\c2ccccc2-c2nc3c(C(=O)NCCN4CCOCC4)cccc3nc21.Cl,Active,6.00,5.01,5.01,5.23,4.94,11.63,1.19,1.18,1.94,Active,Active,Active,inactive,–
